Results: PubChem BioAssay AID624467 (The Scripps Research Institute Molecular Screening Center, 2012)
Values joined by “and” are separate entries in the source; they are usually repeats but may differ in a detail not shown here. Equal entries are not always repeated. Out of some 360,000 compounds screened, about 3,600 (1%) were called active.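 How the source made its calls: active means activation above the mean activation of all test compounds in the run plus 3 SD (cut at about 38% in these data); inactive means the rest.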 Only a selection was taken, and actives are over-represented in it overall.

The compounds below were run against Trace amine-associated receptor 1 (Homo sapiens) (UniProt Q96RJ0) (assay: human TAAR1 agonists, primary screen, Fluo-8 calcium fluorescence, CHO RD-HGA16 cells (AID 624467)). Details: CHO RD-HGA16 TAAR1, Fluo-8 calcium fluorescence; at 3 µM; stronger effect = higher value; vehicle wells 0%, saturating PEA agonist 100%.
Trace amine-associated receptor 1 (Homo sapiens), sequence (Q96RJ0 whole entry, looked up): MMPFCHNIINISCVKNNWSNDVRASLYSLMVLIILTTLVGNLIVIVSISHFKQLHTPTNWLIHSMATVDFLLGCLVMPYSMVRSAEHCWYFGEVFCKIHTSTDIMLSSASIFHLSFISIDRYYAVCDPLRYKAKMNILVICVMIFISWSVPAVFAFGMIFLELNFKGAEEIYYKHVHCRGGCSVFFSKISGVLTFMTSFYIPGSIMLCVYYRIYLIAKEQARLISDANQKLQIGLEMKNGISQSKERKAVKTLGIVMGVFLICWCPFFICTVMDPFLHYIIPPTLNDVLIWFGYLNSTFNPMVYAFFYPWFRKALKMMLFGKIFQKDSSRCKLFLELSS
In short: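 Test system: RD-HGA16 (CHO) cells co-expressing Gα16 and hTAAR1 / Benchmarks: DMSO vehicle as 0%, PEA at EC100 as 100% / Repeats: no replicates (n 1) / Measure: % activation from peak over basal fluorescence ratio, DMSO-to-PEA scaled / Timing: 17-24 h plating, Fluo-8 75 min 37 °C, 30 min RT / Technique: kinetic Fluo-8 calcium fluorescence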
With `Cc1cccc(CCNS(=O)(=O)c2ccc(S(=O)(=O)NC3CCCC3)cc2)c1` the activation was 42.8% (active). `CC(C)(C)NC(=O)NC(=O)COC(=O)Cc1ccc(Cl)cc1Cl` was tested, and the activation was -2.34% (inactive). In the case of `C=CCOc1ccc(C(=O)Nc2ccccc2C(=O)N2CCCC2)cc1`, the activation was -0.26% (inactive). With `Nc1nnn(CC(=O)N/N=C/c2ccccc2)n1` the activation was 43.3% (active). With `COc1ccc(-c2ccccc2C2Cc3nnccc3CN2C(=O)Nc2ccccc2)cc1` (stereo unspecified) the activation was -0.83% (inactive). `Cn1c(=O)c(=O)n(C)c2cc(S(=O)(=O)NCCN3CCN(c4ccccc4F)CC3)ccc21` was tested, and the activation was -1.59% (inactive). In the case of `O=C(Nc1ccc(S(=O)(=O)Nc2ncccn2)cc1)C12CC3CC(CC(C3)C1)C2`, the activation was 0.17% (inactive). In the case of `CC(C)CCNC(=O)Cn1c(=O)oc2cc(S(=O)(=O)N3CC(C)CC(C)C3)ccc21` (stereo unspecified), the activation was 4.15% (inactive). For `Nc1[nH]c(C(=O)c2ccccc2)c(-c2ccc(Cl)cc2Cl)c1C(=O)c1ccccc1`, the activation was 1.29% (inactive). With `Cc1cc(Br)cn2c(Cc3ccccc3C(F)(F)F)c(-c3ccc(C#N)cc3)nc12` the activation was 0.31% (inactive). With `CC(=O)NC1C(Oc2ccc(C)cc2)OC2COC(c3ccco3)OC2C1O` (stereo unspecified) the activation was 1.22% (inactive). For `CCN1C(=O)N[C@@H]2C[C@H](C(=O)N3CCCC3)[C@H](C)[C@H](c3ccccc3)C[C@@H]21`, the activation was 0.86% (inactive). In the case of `CCCOCC(O)CC(CC)C(=O)NNC(=S)Nc1ccccc1` (stereo unspecified), the activation was 6.99% (inactive). With `CCCCn1c(-c2cccc(C)c2)nc2cc3[nH]c(=O)c(C(C)C)nc3cc21` the activation was 14.7% (inactive). In the case of `CC(C)Oc1ccc(/C=N/NC(=O)c2nnn(-c3nonc3N)c2CN(C)C2CCCCC2)cc1`, the activation was 19.2% (inactive). In the case of `COc1cccc(CNc2nc(NCc3cccs3)nc3ccsc23)c1`, the activation was 39% (active). `O=C(Cn1cnc2c(cnn2-c2ccc(F)cc2)c1=O)NCCc1ccccc1` was tested, and the activation was -0.7% (inactive). `COc1ccccc1C(c1nnnn1C(C)(C)C)N1CCN(Cc2ccccc2)CC1` (stereo unspecified) was tested, and the activation was 7.42% (inactive). With `COc1ccc(C(=O)OCC(=O)NCC2CCCO2)cc1[N+](=O)[O-]` (stereo unspecified) the activation was -0.84% (inactive). With `C#CCN([C@@H](C)C(=O)OCC)S(=O)(=O)c1ccc(Br)cc1F` the activation was -2.1% (inactive). For `Cc1cc(O)ccc1-c1cc(C(=O)NCc2cc(C(F)(F)F)cc(C(F)(F)F)c2)[nH]n1`, the activation was 39.9% (active). `O=c1c2cc(Br)ccc2nc(-c2cccc(Cl)c2)n1O` was tested, and the activation was 51.9% (active). `COC(=O)Nc1nc2ccc(C(=O)C3CC3)cc2[nH]1` was tested, and the activation was 0.33% (inactive). In the case of `c1ccc2c(NC3C4CC5CC(C4)CC3C5)nc(N3CCOCC3)nc2c1` (stereo unspecified), the activation was 28.9% (inactive). In the case of `COc1ccc(/C(N)=N/OC(=O)CCCc2ccccc2)cc1`, the activation was 5.81% (inactive). In the case of `CCN(CC)C(=O)CCC(=O)Nc1ccc(C(=O)OC)cc1`, the activation was 4.26% (inactive). For `COc1cc(NC(=O)c2cncc(-c3ccc(C#N)cc3)c2)cc(C(=O)Nc2cccc(C(F)(F)F)c2)c1`, the activation was 7.65% (inactive) and 3.81% (inactive). For `O=C(Nc1c(Cl)c(C2CC2)nn1-c1ccccc1)C(Cl)(Cl)Cl`, the activation was 1.51% (inactive). `COC(=O)[C@]12C[C@H](CC(=O)NCc3cccc(C(F)(F)F)c3)C(=O)N(Cc3ccc4c(c3)OCO4)C1=C[C@H](COCc1ccccc1)O[C@@H]2C` was tested, and the activation was 1.6% (inactive). In the case of `Fc1ccc(-n2c(Cc3ccccc3)nnc2SCc2nc(-c3ccc(Cl)cc3)no2)cc1`, the activation was 2.7% (inactive). In the case of `Cc1cccc(N(C(=O)c2ccc(CN3CCOCC3)o2)C(C(=O)NC2CCCCC2)c2ccc(F)cc2)c1` (stereo unspecified), the activation was 0.09% (inactive). For `C=CCN=C1NC(c2ccccc2)C(C(=O)OC)=C(C)N1Cc1ccc(C(F)(F)F)cc1` (stereo unspecified), the activation was 26.7% (inactive). `CCCSc1nc2c(c(=O)n(C)c(=O)n2C)n1Cc1ccc(C)cc1` was tested, and the activation was 52.6% (active). `NC(c1ccccc1)c1csc(NC(=O)Nc2cccc(C(F)(F)F)c2)n1` (stereo unspecified) was tested, and the activation was 57% (active). In the case of `NS(=O)(=O)c1ccc(CNC(=S)NC(=O)c2ccco2)cc1`, the activation was 1.56% (inactive). In the case of `O=C(Cn1cncn1)N/N=C/c1c2ccccc2cc2ccccc12`, the activation was 6.44% (inactive). With `C[N+](C)(C)CCNC(=O)c1c[nH]c2ccccc12` the activation was 3.46% (inactive). `C=CCNC(=O)COc1coc(CN2CCN(Cc3ccccc3)CC2)cc1=O` was tested, and the activation was 2.55% (inactive). `COc1ccccc1N(CC(=O)NC1CCCC1)C(=O)C1(C)CC(=O)N=C2C=CC(C)=CN21` (stereo unspecified) was tested, and the activation was 2.01% (inactive). In the case of `CC1(C)OC(=O)C2=C(CC(CCc3ccccc3)OC2c2ccc(Cl)cc2)O1` (stereo unspecified), the activation was -0.49% (inactive). In the case of `COc1cc(OC)c(NC(=O)C2CCCN2C(=O)OCc2ccccc2)cc1Cl` (stereo unspecified), the activation was 1.2% (inactive). For `O=[N+]([O-])c1ccccc1N/N=C1\CCc2ccccc21`, the activation was -0.37% (inactive). `CCCCOc1ccc(CSC(=N)N)cc1[N+](=O)[O-]` was tested, and the activation was 68.2% (active). For `CCc1c(-c2ccccc2OC)ncn1CCc1ccccc1OC`, the activation was 53% (active). In the case of `COc1ccc(C(=O)NC(=S)NNC(=O)CCc2ccccc2)cc1`, the activation was 108% (active). `O=C(CSc1nc(-c2ccco2)cc(C(F)(F)F)n1)NCc1cccs1` was tested, and the activation was 75.6% (active). `CCC(CC)NC(=O)CSc1nnc(-c2c[nH]c3ccccc23)o1` was tested, and the activation was 3.45% (inactive). For `Cn1cnnc1SCc1nnc(-c2ccccc2Br)o1`, the activation was 11.2% (inactive). `CCOC(=O)c1cc(-c2ccc(Cl)s2)nc2c1c(C)nn2C` was tested, and the activation was 12.8% (inactive). With `Cc1c(C(=O)NCc2ccccc2)cnn1-c1ccccc1` the activation was 2.79% (inactive). In the case of `CC(C)[C@@H](C)/C=C/[C@@H](C)[C@H]1CC[C@@H]2[C@]1(C)CCC1[C@]23C=C[C@]2(C[C@@H](O)CC[C@]12C)N(c1ccc([N+](=O)[O-])cn1)O3` (stereo partly specified), the activation was -0.81% (inactive). `O=C(NCc1ccccc1)[C@@H]1CCCN1C(=O)[C@H]1CCCN1C(=O)c1cccc(Cl)c1` was tested, and the activation was -0.12% (inactive). With `O=S(=O)(c1cccs1)N1CCc2ccccc2C1` the activation was 13% (inactive). For `COc1ccc(-n2c(-c3ccc(Cl)cc3)n[nH]c2=S)c(OC)c1`, the activation was 1% (inactive). With `CCCCNS(=O)(=O)CCNCc1ccccc1OC` the activation was -1.08% (inactive). In the case of `CC(=O)c1ccc(S(=O)(=O)NCC2CCN(C(=O)C(=O)c3cccs3)CC2)cc1`, the activation was 6.58% (inactive). In the case of `Cc1cc(=O)oc2c(C)c(OCC(=O)NCCc3ccc(S(N)(=O)=O)cc3)ccc12`, the activation was 0.73% (inactive). `Cc1ccc(Cl)c(OCC(=O)N2CCc3ccccc3C2)c1` was tested, and the activation was 0.5% (inactive). With `Cc1ccc2nc(C)c3c(c2c1)N(c1ccccc1)CC3` the activation was 1.22% (inactive). For `O=C(NCc1ccccc1)[C@@H]1CCCN1C(=O)[C@@H](NS(=O)(=O)c1ccc(F)cc1F)C1CCCCC1`, the activation was -0.54% (inactive). For `CC(=O)C1=C(C)N(Cc2ccc(Cl)cc2)C(=S)NC1c1ccc(F)cc1` (stereo unspecified), the activation was -0.39% (inactive). `CC(C)(C)n1ncc2c(=O)n(Cc3c(Cl)cccc3Br)cnc21` was tested, and the activation was 38.2% (active). For `Cc1cc(N2CCN(C(=O)OC(C)(C)C)C[C@H]2C)ccc1N1CCN(Cc2ccccc2)[C@H](C)C1`, the activation was 0.58% (inactive). `O=C1C=C(c2ccc(Cl)cc2)C(=O)N1Nc1ccccc1` was tested, and the activation was 58.9% (active). For `CCN(C(=O)c1ccc(Br)cc1)c1ccccc1`, the activation was 0.89% (inactive). In the case of `O=C(Nc1ccc(Cl)cc1)N1CCc2[nH]c3ccccc3c2C1`, the activation was 50.1% (active). For `O=C(/C=C(O)/C=C/c1ccc(O)cc1)/C=C/c1ccc(O)cc1`, the activation was 63.8% (active). In the case of `Cc1ccc2c(c1)NCC(C(=O)NC1CCC(C)CC1)O2` (stereo unspecified), the activation was -0.02% (inactive). `CN(O)C(=S)c1ccccc1` was tested, and the activation was 4.65% (inactive). In the case of `O=C(NCc1ccccc1)[C@H]1CCCN1C(=O)[C@H]1CCCN1C(=O)c1cc(F)cc(F)c1`, the activation was -0.16% (inactive). In the case of `CCCc1nnc(SCC(=O)N2C(C)CCCC2C)n1CC` (stereo unspecified), the activation was 7.54% (inactive). For `COc1ccc(S(=O)(=O)Nc2ccc3c(c2)C(=O)N([C@H](C)CO)C[C@H](C)[C@@H](CN(C)C)OCCCC[C@H](C)O3)cc1`, the activation was 1.27% (inactive). For `CCCCNC(=S)N/N=C1\CCCCc2ccccc21`, the activation was -2.14% (inactive). With `NS(=O)(=O)c1ccc(NC(=S)N2CCCC2)cc1` the activation was 0.52% (inactive). For `CCN(c1ccccc1)S(=O)(=O)c1cccc(C(=O)NCc2ccccc2CN2CCOCC2)c1`, the activation was 5.65% (inactive). In the case of `COCCCNC(=S)NC(=O)c1ccc([N+](=O)[O-])cc1`, the activation was 0.22% (inactive). `O=C(CSCc1ccc(Br)cc1)Nc1ccc(S(=O)(=O)N2CCCCCC2)cc1` was tested, and the activation was 23.4% (inactive). `COc1ccccc1N1CC(C(=O)Nc2ccc(S(=O)(=O)N3CCOCC3)cc2)CC1=O` (stereo unspecified) was tested, and the activation was 1.9% (inactive). In the case of `COCc1nc2ccccc2n1Cc1ccccc1Br`, the activation was 12.1% (inactive). For `COC(=O)[C@]12C[C@H](CC(=O)NCc3ccc(OC)c(OC)c3)C(=O)N(Cc3ccccc3)C1=C[C@H](C(C)C)O[C@@H]2C1CC1`, the activation was -0.82% (inactive). For `COC(=O)C1=C(C)N(Cc2ccccc2C(F)(F)F)C(=NCc2ccc(OC)cc2)NC1c1cccc(C(F)(F)F)c1` (stereo unspecified), the activation was 9.5% (inactive). With `O=C1CCN(C(=O)Nc2ccccc2)N1` the activation was 3.7% (inactive). With `S=C(Nc1ccc(Br)cc1)NC1CCN(Cc2ccccc2)CC1` the activation was 63% (active). `Nc1nc2c(ncn2[C@@H]2O[C@H](C(=O)N[C@H](Cc3ccccc3)C(=O)NCC3CCCCC3)[C@@H](O)[C@H]2O)c(=O)[nH]1` was tested, and the activation was 2.45% (inactive). In the case of `Cc1noc(C)c1NC(=O)Nc1ccc2c(c1)C(=O)N([C@H](C)CO)C[C@H](C)[C@H](CN(C)Cc1ccncc1)OCCCC[C@@H](C)O2`, the activation was 2.28% (inactive). For `CCO[C@H]1OC(C(=O)N2CCOCC2)=C[C@@H](c2ccc3c(c2)OCO3)[C@@H]1CCCO`, the activation was 5.53% (inactive). For `CCCCCCc1cc2cc(-c3nnc(-c4cccc(OC)c4)o3)c(=O)oc2cc1O`, the activation was 16.7% (inactive). `Cc1ccc(NC(=O)CN2CCc3ccccc3C2)cc1C` was tested, and the activation was 9.67% (inactive). In the case of `CCCCSc1nc2c(c(=O)n1CC)SC(C)C2` (stereo unspecified), the activation was 10% (inactive). `Cc1nnc(NC(=O)Nc2ccc(Cl)c(Cl)c2)s1` was tested, and the activation was 42% (active). In the case of `CCOc1ccc(/C=C(/NC(=O)c2ccccc2)C(=O)NCCC(=O)O)cc1`, the activation was 5.67% (inactive).
